Reference: the EternaBench riboswitch data

System: MS2 coat protein
Assay: apparent Kd, MS2 coat protein; higher = weaker binding; RNA-MaP array; FMN 200 µM where present
Method in brief: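 The apparent Kd is reported as the median of filtered per-cluster binding-curve fits. To get these curves, designs transcribed by stalled E. coli RNA polymerase on Illumina sequencing-chip clusters were titrated with SNAP-549-labelled MS2 coat protein from 0.7 or 1.5 nM, doubling to 3 µM. Titrations were run without and then with constant ligand in 100 mM Tris-HCl pH 7.5, 80 mM KCl, 4 mM MgCl2, BSA, DTT, yeast tRNA and Tween-20, and green signal was normalised to red-channel RNA signal and control-cluster median Fmax.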

[1] = designed as: OFF switch for flavin mononucleotide, no ligand
[2] = ligand present: flavin mononucleotide, designed as: OFF switch for flavin mononucleotide
[3] = designed as: ON switch for flavin mononucleotide, no ligand
[4] = ligand present: flavin mononucleotide, designed as: ON switch for flavin mononucleotide

| Sequence | apparent Kd [1] [nM] | apparent Kd [2] [nM] | apparent Kd [3] [nM] | apparent Kd [4] [nM] |
| --- | --- | --- | --- | --- |
| UGAUAGGACAGAGGAUAUGCCGAUAGGAUUUACUAUCGAAGAAUCCUCACAUGAGGAUCACCCAUGUAGAAGGCUGUCCUAUCU | 7.36 | 35.9 | – | – |
| GAUUUCGCAUGAGGAUAUGCUCGCAUUUCAAGAGCAGAAGGUAUGUCAUUAGACAUGAGGAUCACCCAUGUAGUUAAGAUUGAA | – | – | 186 | 34.9 |
| AAAAGGUUAGGAUAUGCGUGGAAAAAGUGUAUCUAAAAAAAACAUGAGGAUCACCCAUGUAGAAGGGACUUAAA | 45.3 | 44 | – | – |
| ACUGUUUGAUUCCUCUUAUACAUGAGGAUCACCCAUGUUAUCGAGGAUAUGCAUUAGAGUGUUUAGCAGAAGGCGAUGUAAUUG | 6.84 | 19.9 | – | – |
| GACGCGCUCACAGGAUAUAGAUCCUCAGUGGCUCUAGAAGGGUGAACGUGCCCGAACGGGACAUGAGGAUCACCCAUGUAAUAA | – | – | 34.9 | 13.2 |
| AAAAAACAUGAGGAUCACCCAUGUAAGGAUAUGCUGAAAAACACGGAAAAAACGUGCAGCAGAAGGUACAAAAG | 59.5 | 85.9 | – | – |
| GUAGCAAUCGGAGGAUAUUCAUGAAACAUGAGGAUCACCCAUGUUAAUAUGGGAGAAGGCCGAUUGCUACAAGAGCGAAAGCUC | – | – | 8.58 | 5.76 |
| UGGUACUAGGGAGGAUAUGGGUAGAUACAUGAGGAUCACCCAUGUUUAAGAAUGCCGAGAGGCAACUAGAAGGCCCUAGUACCU | – | – | 549 | 319 |
| UCCUACAUGGGAGGAUAUGGGAAGAUACAUGAGGAUCACCCAUGUUUAAGAAUGCCGAGAGGCAACUAGAAGGCCCAUGUAGGU | – | – | 876 | 54.4 |
| GACUCGAAUGUAGGAUAUGCUGAGGAUAACUCAGCAGAAGGACAUGAGGAUCACCCAUGUCAAUGAGUGAAUAAUAAACGAGUC | 29 | 245 | – | – |
| UGAGCAAGAGGAUAUACAAGGCGACCGUGAGGUCGAGGGUUACAUGAGGAUCACCCAUGUAGAAGGCUUGUUCU | 37.1 | 323 | – | – |
| AGGGUAUGAACAUGAGGAUCACCCAUGUACUAGGAAACGAAUGAGGAUAUCGAUAGCAAAGCUAUCGAGAAGGCAUGGGACCCU | – | – | 322 | 59.2 |
| GGAAAACAUGAGGAUCACCCAUGUGAGGAUAUGAGCGUCUAGUUGAGAGAUUGGACGCUCAGAAGGCACAUGCC | 28.5 | 247 | – | – |
| AAUAUACAUGAGGAUCACCCAUGUUAGGUGGGACUAGGAUAUCAGAGUACAUUAUGAACAUGAGAAGGAGUCUCAG | – | – | 66.2 | 24.2 |
| AUAGCGCCCGAGAAGGACGUACCACAUGUUGAUCACCGAUAUAAGGAACGUAGGAUAUUGGACAUGAGGAUCACCCAUGUGGAU | – | – | 122 | 47.1 |
| CCAUGCGGAUGAGGAUAUUCAUCUAUGAGGAUAGAAGAAGGCAUACAUGAGGAUCACCCAUGUAUACGCAUGAGGAUCCCUUAC | 24 | 26 | – | – |
| GCCAGGAUGUAAGGAUAUGCUGAGGAUAACUCAGCAGAAGGUACAUGAGGAUCACCCAUGUAAUCCUAAUAAUAAUAACCUGGC | 11.5 | 17.4 | – | – |
| UAUAAUUAGUAGAAGGACGGAGAGUAAGAAGUCGUAGGAUAUACAAAAGACAUGAGGAUCACCCAUGUGAGUAUGUUGGGAAGG | 7.05 | 7.62 | – | – |
| AAUAUAAGAGCUGGUCUCAAAAGAACAUGAGGAUCACCCAUGUAGGAUAUCAGCACGAUAAGUGCUGAGAAGGACAUCCAGCUC | 14.5 | 18.6 | – | – |
| AGACUGAAGCAAGGAUAUUGUAAGGUUAUCGUACAAGAAGGUGCUGUUUAUGUCUCUUUACAUGAGGAUCACCCAUGUUUUUAA | – | – | 22.2 | 23.5 |
| CGACCCUAAACGAAAUUAUGCAGUCAGGAUAUACAUGAGGAUCACCCAUGUGCGUACCAACUCGUGUAGAAGGGACUUUUAGGG | 24.7 | 84.6 | – | – |

| Sequence | apparent Kd [1] [nM] | apparent Kd [2] [nM] | apparent Kd [3] [nM] | apparent Kd [4] [nM] |
| --- | --- | --- | --- | --- |
| UAUUAUCACGAAGGAUAUGCUGACAUGAGGAUCACCCAUGUAUGUAUAUUGAUCCAGCGUAUUUAGCAGAAGGUCGUGAGUAAA | 45.9 | 43 | – | – |
| UCAUAACAUGAGGAUCACCCAUGUCAGGAUAUGAUACUAUGUACUUCGGUACAUAGUAUCAGAAGGGACAUGCU | 121 | 18.6 | – | – |
| AUCAGCUCGUCAGGAUAUCCGUCACUGCGUCAGCAGUGUGGUAAGAUCACAUGAGGAUCACCCAUGUAGAAGGGACGAGCUGAU | 6.08 | 6.5 | – | – |
| UGGUGACGUUUCUUCUCGACAUGAGGAUCACCCAUGUAGACAGAGGAUAUCCGAGUUGCCAAUAAGGAGAAGGCUGACUGCGAA | 6.61 | 10.2 | – | – |
| ACAAAUCGAGGAUAUACAUGAGGAUCACCCAUGUGGAGCCCACUGCGCGGUUCUCAGCGUAGAAGGCGAAAACA | 30.4 | 99.9 | – | – |
| UGGUAACAUGAGGAUCACCCAUGUCAGGAUAUCAGUAAGAAGAGAUUAGAGUAGAAUAUGAGAAGGGACUAUAG | 36.7 | 30.4 | – | – |
| GGUACCAUCACAGGAUAUGCUUUCCUUUGGGAAGCAGAAGGGUGUAACAUGAGGAUCACCCAUGUGGUGCCAGGGCGUGAGCCU | – | – | 216 | 16 |
| AAGCGAGGGACAGGAUAUGCGGCGAAACUCGCCGCAGAAGGGUCGACAUGAGGAUCACCCAUGUCCUUACGCUCCAAGUAGUGG | – | – | 101 | 250 |
| GUGCCGUUGGCUCGACGACCGCUGCAGGAUAUCACAUGAGGAUCACCCAUGUGACUCUGCCCAUGUGAGAAGGGCGGCUGUGUG | 18.9 | 34.7 | – | – |
| CACCGACCCUAUGUGUUCUAAACAUGAGGAUCACCCAUGUAUAGAAGGGUCUUCGCGAAACGCAGACAGGAUAUGUACAGGAGU | 7.23 | 13.6 | – | – |
| GUGUAGAUAGGAUAUGCUUAGAGCUUACGAAAGUAGGCUCUACAUGAGGAUCACCCAUGUAGAAGGGUCUACAC | 31.3 | 19.1 | – | – |
| GUCACGAAUGUAGGAUAUCGAGUGGAUAACACUCGAGAAGGACAUGAGGAUCACCCAUGUACUAUGAAAGAUAAUAAACGUGAC | 14.4 | 20.4 | – | – |
| AGAUCCGCAGGAUAUGUCAAUUUACACAUGAGGAUCACCCAUGUGCCUUGUGUCAGCUUGAUAGAAGGGCGGACUA | 330 | 575 | – | – |
| CAAAGGUGAGGAUAUGCAUAACUAUGACGAAAGUCAUAAACACAUGAGGAUCACCCAUGUAGAAGGCGCCACAA | 63.6 | 47.8 | – | – |
| AGUCGGAGCAGAGGAUAUUACAUGAGGAUCACCCAUGUAUAAAGAUCAAGCUGGAAACAGCAAUGUAAGAAGGCUGCUCCGACA | 57.4 | 321 | – | – |
| CUUUUGUGAGGAUAUCAGUAGUAAAUAAAUAAAAUUAUUACUGAGAAGGCACAUGAGGAUCACCCAUGUUCCUC | 40.1 | 192 | – | – |
| GUAGAGAUUACAUGAGGAUCACCCAUGUCAGAACGGGUAAUCAGAAGGUAUUAUUAGAGAAAGGGUAAGGAUAUGAUUUUUUAU | – | – | 735 | 617 |
| UCAUAAUUGAUCCUAUUUACCAACAUGAGGAUCACCCAUGUGCAGGAUAUGCUAAAGAUAGAUAAGCAGAAGGGCAAAUACAUA | 162 | 756 | – | – |
| CGCAACUCUUCACAUGUAAACAUGAGGAUCACCCAUGUAUUGAGAAGGAGGAAGAAGAGAGAUUCCUAGGAUAUCAGAGUUGCG | 6.42 | 5.84 | – | – |
| UCAUGGUAGCAGGAUAUGCUUGUAAUUUUUUAUGCAGAAGGGCUUACAUGAGGAUCACCCAUGUGUUAGGUCUA | 43.4 | 66.2 | – | – |
| GAAUGUUGAGGAUAUACAUGAGGAUCACCCAUGUGUUAGCAGAGUCUGCCCGUCUUCAGUAGAAGGCAACAUUC | 17.2 | 42.4 | – | – |
